Reference: ChEMBL document CHEMBL2385031, “Design, synthesis, and initial evaluation of a high affinity positron emission tomography probe for imaging matrix metalloproteinases 2 and 9” (J Med Chem, 2013)

Tests used:
[1] = biological target: 72 kDa type IV collagenase (Homo sapiens, UniProt P08253); experiment: Inhibition of human full length MMP2 using Mca-Pro-Leu-Gly-Leu-Dpa(Dnp)-Ala-Arg-NH2 as substrate measured up to 120 mins by fluorescence assay
Summary of the method: (§1)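 Recombinant full-length human enzyme activated with APMA, used at 0.1 nM final in 50 mM Tris/HCl pH 7.5, 10 mM CaCl2, 150 mM NaCl, 0.05% Brij-35. Inhibitor added from DMSO (e.g., 1 nM to 30 μM). Activity read as initial slope of fluorescence rise from cleavage of an internally quenched fluorogenic substrate; IC50 derived.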

[2] = biological target: T1, Interstitial collagenase (Homo sapiens, UniProt P03956); experiment: Inhibition of MMP1 (unknown origin)
T1 sequence (P03956 whole entry): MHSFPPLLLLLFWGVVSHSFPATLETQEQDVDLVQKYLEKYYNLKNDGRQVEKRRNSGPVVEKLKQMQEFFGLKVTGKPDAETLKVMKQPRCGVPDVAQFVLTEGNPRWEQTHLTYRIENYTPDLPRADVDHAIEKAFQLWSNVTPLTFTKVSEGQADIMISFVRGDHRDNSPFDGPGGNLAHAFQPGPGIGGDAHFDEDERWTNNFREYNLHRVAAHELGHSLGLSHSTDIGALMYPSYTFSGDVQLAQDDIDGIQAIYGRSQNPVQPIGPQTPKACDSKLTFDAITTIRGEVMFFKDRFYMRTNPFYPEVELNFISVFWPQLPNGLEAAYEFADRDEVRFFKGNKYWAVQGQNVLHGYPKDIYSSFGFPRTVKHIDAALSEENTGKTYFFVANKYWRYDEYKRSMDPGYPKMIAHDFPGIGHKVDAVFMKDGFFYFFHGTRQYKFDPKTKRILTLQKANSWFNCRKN

[3] = biological target: Matrix metalloproteinase-9 (Homo sapiens, UniProt P14780); experiment: Inhibition of human full length MMP9 using Mca-Pro-Leu-Gly-Leu-Dpa(Dnp)-Ala-Arg-NH2 as substrate measured up to 120 mins by fluorescence assay; summary of the method: as §1
[4] = Drug excretion in C57BL/6 mouse urine at 650 MBq/mL after 15 to 60 mins by UPLC analysis; assay type: ADME, tissue-based; details: in the assay text read “after 60 mins” for “after 15 to 60 mins”, read-out: Drug excretion
Summary of the method: (§2)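 C57BL/6 mice given 150 μL of 650 MBq/mL (17.5 mCi/mL) 18F-labelled tracer each; killed by decapitation at 15, 30 and 60 min post-injection. Blood and urine collected, proteins precipitated with twice the volume of ice-cold acetonitrile, centrifuged; supernatants analysed by radio-UPLC for intact tracer versus metabolites.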

[5] = test system: Plasma; experiment: Metabolic stability in human plasma at 60 Mbq up to 2 hrs by UPLC analysis; assay type: ADME, cell-free
Summary of the method: (§3)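 About 60 MBq formulated 18F-tracer (5% ethanol in PBS) added to ~0.5 mL plasma, split into six aliquots. Zero-time sample quenched immediately with methanol; others incubated at 37 °C with shaking and quenched with ice-cold methanol at 5, 30, 60, 90, 120 min. Proteins removed by centrifugation at 10000g, 10 min; supernatants analysed by UPLC.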

[6] = Drug uptake in C57BL/6 mouse urinary bladder at 5.3 MBq, iv by PET/CT imaging; assay type: ADME, organism-based; details: in vivo
Summary of the method: (§4)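 Single C57BL/6 mouse, 5.3 MBq 18F-tracer via tail vein, isoflurane 2−3% in oxygen/air, body kept at 37 °C. Small-animal PET/CT, two-bed static acquisition: anterior 8−22 min, posterior 23−38 min post-injection; images averaged 8−38 min.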

[7] = test system: Bone; experiment: Drug uptake in C57BL/6 mouse bone at 5.3 MBq, iv by PET/CT imaging; assay type: ADME, organism-based, Bone element; details: in vivo; summary of the method: as §4
[8] = test system: Blood; experiment: Drug metabolism in C57BL/6 mouse blood assessed as compound remaining at 650 MBq/mL after 15 to 60 mins by UPLC analysis; assay type: ADME, tissue-based; summary of the method: as §2
[9] = test system: Plasma; experiment: Metabolic stability in rat plasma at 60 Mbq up to 2 hrs by UPLC analysis; assay type: ADME, cell-free; summary of the method: as §3

Sequence of 72 kDa type IV collagenase (P08253 whole entry): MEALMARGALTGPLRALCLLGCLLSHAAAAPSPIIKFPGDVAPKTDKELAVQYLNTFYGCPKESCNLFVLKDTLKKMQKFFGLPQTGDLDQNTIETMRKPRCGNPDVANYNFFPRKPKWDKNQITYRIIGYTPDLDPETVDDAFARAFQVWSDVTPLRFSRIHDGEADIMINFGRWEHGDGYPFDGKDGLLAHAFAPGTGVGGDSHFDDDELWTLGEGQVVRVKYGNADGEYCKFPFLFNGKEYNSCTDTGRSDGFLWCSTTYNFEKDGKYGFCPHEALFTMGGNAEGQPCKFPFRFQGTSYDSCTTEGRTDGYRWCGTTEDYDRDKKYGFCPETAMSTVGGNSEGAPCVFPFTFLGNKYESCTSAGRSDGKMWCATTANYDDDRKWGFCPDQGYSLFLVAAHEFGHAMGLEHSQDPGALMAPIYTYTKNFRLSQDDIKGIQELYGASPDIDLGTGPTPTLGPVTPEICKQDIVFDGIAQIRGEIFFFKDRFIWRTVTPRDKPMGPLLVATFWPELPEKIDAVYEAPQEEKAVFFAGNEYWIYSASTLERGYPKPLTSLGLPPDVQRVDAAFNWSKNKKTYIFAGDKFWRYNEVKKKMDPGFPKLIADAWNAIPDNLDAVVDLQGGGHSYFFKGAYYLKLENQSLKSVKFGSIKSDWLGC
Sequence of Matrix metalloproteinase-9 (P14780 whole entry): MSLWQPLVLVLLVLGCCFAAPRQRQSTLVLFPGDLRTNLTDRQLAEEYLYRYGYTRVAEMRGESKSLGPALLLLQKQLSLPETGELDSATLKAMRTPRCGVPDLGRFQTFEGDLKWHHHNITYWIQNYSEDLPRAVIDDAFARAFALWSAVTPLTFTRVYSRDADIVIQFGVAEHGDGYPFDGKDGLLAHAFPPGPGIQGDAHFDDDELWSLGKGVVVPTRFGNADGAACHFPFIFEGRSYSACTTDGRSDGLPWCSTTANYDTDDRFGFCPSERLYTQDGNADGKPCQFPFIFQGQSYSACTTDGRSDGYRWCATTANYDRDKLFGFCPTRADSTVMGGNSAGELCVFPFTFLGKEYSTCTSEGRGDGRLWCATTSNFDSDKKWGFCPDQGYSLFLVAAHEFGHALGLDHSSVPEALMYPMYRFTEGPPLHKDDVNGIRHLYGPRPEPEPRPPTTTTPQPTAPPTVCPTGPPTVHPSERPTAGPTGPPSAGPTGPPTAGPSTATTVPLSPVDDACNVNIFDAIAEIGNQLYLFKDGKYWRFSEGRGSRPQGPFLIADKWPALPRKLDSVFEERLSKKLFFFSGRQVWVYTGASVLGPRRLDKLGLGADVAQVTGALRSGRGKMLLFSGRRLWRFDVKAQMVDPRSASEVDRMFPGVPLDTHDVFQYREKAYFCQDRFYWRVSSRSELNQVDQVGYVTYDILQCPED

Row | Compound | IC50 [1] [nM] | IC50 [3] [nM] | also measured
1 | O=C(Nc1ccc(S(=O)(=O)N[C@H](Cc2c[nH]c3ccccc23)C(=O)O)cc1)c1ccc(Br)cc1 | 0.9 | 1 | IC50 [2]: > 1000 nM
2 | COc1ccc(-c2ccc(S(=O)(=O)N[C@H](Cc3c[nH]c4ccccc34)C(=O)O)cc2)cc1 | 4.8 | 28 | –
3 | O=C(Nc1ccc(S(=O)(=O)N[C@H](Cc2c[nH]c3ccccc23)C(=O)O)cc1)c1ccc(OC(F)(F)F)cc1 | 4.8 | 21 | –
4 | O=C(Nc1ccc(S(=O)(=O)N[C@H](Cc2c[nH]c3ccccc23)C(=O)O)cc1)c1ccc(F)cc1 | 1.8 | 7 | IC50 [2]: > 1000 nM
5 | O=C(Nc1ccc(S(=O)(=O)N[C@H](Cc2c[nH]c3ccccc23)C(=O)O)cc1)c1ccc(I)cc1 | < 1 | 1.1 | –
6 | COc1ccc(C(=O)Nc2ccc(S(=O)(=O)N[C@H](Cc3c[nH]c4ccccc34)C(=O)O)cc2)cc1 | < 1 | 11 | –
7 | CC(C)Oc1ccc(C(=O)Nc2ccc(S(=O)(=O)N[C@H](Cc3c[nH]c4ccccc34)C(=O)O)cc2)cc1 | < 1 | 97 | –
8 | CC(C)COc1ccc(C(=O)Nc2ccc(S(=O)(=O)N[C@H](Cc3c[nH]c4ccccc34)C(=O)O)cc2)cc1 | < 1 | 460 | –
9 | O=C(Nc1ccc(S(=O)(=O)N[C@H](Cc2c[nH]c3ccccc23)C(=O)O)cc1)c1ccnc(F)c1 | 14 | 78 | –
10 | O=C(Nc1ccc(S(=O)(=O)N[C@H](Cc2c[nH]c3ccccc23)C(=O)O)cc1)c1ccc(F)nc1 | 7 | 17 | IC50 [2]: > 1000 nM
11 | O=C(Nc1ccc(S(=O)(=O)N[C@H](Cc2c[nH]c3ccccc23)C(=O)O)cc1)c1cccnc1F | 141 | > 1000 | –
12 | O=C(Nc1ccc(S(=O)(=O)N[C@H](Cc2c[nH]c3ccccc23)C(=O)O)cc1)c1cc(F)ccn1 | 5.2 | 38 | –
13 | O=C(O)[C@@H](Cc1c[nH]c2ccccc12)NS(=O)(=O)c1ccc(-c2ccc(Cl)cc2)cc1 | 5.8 | 230 | –
14 | COc1ccc(Oc2ccc(S(=O)(=O)N[C@H](Cc3c[nH]c4ccccc34)C(=O)O)cc2)cc1 | 3.6 | 100 | –
15 | O=C(Nc1ccc(S(=O)(=O)N[C@H](Cc2c[nH]c3ccccc23)C(=O)O)cc1)c1ccc([18F])cc1 | – | – | dose excreted [4]: 85%; Stability [5]: Stable; Drug uptake [6]: Active; Drug uptake [7]: Not Active; Drug metabolism [8]: Not Active; Stability [9]: Stable
